The source made the active and inactive calls. The calls are words filed in the database; no cut-off is given here.
What was measured:
[1] = molecular target: T1, Catenin beta-1 (Homo sapiens) (UniProt P35222); experiment: Inhibition of TGF-beta1-regulated increase in nuclear beta-catenin in human HCT116 cells at 50 nM after 48 hrs by Western blot analysis; type: cell-based
T1 sequence (whole entry): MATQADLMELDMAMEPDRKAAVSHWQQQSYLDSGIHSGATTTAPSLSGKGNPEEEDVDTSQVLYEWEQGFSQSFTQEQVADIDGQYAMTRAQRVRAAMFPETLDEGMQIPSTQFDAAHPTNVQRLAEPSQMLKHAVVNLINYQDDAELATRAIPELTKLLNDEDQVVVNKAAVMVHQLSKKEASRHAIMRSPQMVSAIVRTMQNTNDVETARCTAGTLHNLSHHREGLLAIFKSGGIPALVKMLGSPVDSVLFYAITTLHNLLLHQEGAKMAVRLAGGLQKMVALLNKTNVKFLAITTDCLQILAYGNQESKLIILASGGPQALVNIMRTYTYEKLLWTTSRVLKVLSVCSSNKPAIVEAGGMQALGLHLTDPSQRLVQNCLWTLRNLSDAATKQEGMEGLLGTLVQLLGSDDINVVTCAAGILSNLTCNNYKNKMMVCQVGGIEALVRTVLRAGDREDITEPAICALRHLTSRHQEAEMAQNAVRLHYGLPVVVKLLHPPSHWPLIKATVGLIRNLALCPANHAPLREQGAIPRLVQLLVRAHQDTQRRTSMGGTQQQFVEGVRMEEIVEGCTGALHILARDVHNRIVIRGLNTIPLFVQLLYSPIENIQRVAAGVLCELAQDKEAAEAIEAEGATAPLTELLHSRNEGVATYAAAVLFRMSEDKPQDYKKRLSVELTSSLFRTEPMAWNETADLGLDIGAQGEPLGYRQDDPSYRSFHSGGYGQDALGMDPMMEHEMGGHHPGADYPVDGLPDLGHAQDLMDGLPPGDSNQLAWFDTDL
How it was run: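 Cytoplasmic and nuclear β-catenin were measured by Western blot in HCT-116 cells given TGF-β1 (10 ng/mL) for 48 h, with or without compound, against 0.1% DMSO vehicle. Lysates (20 μg/lane) were run on 7.5% gels and transferred to PVDF, with Lamin A among the antibodies used. Blots were read by ECL and densitometry, n = 3 independent experiments.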

HCT-116 [2] = experiment: Inhibition of TGF-beta1-induced increase in expression levels of MMP-9 protein in human HCT116 cells at 50 nM after 48 hrs by Western blot analysis; type: functional, cell-based
How it was run: (§1)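 HCT-116 cells (1 × 10^6/well, plated overnight) were exposed to TGF-β1 (10 ng/mL) for 48 h, with or without test compound; vehicle was 0.1% DMSO. Lysates (20 μg/lane) were run on 7.5% SDS-PAGE and blotted to PVDF, with primary antibody overnight at 4 °C and HRP/ECL detection. Band densities were normalised to β-actin across three independent experiments.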

HCT-116 [3] = experiment: Inhibition of TGF-beta1-induced increase in expression levels of vimentin protein in human HCT116 cells at 50 nM after 48 hrs by Western blot analysis; type: functional, cell-based; how it was run: as §1
HCT-116 [4] = experiment: Antiproliferative activity against human HCT116 cells at […] pretreated with GSH for 1 hr measured after 72 hrs by MTT assay relative to control; type: functional
HCT-116 [5] = experiment: Induction of ROS accumulation in human HCT116 cells up to 3 hrs in presence of GSH by DCFH-DA staining-based fluorescence microscopic analysis; type: functional, cell-based
Mus musculus = experiment: Nephrotoxicity in BALB/c nude mouse xenografted with human HCT116 cells at 2.5 to 5 mg/kg, ip administered for 21 consecutive days; type: toxicity, organism-based; settings: in vivo
How it was run: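 Male BALB/c nude mice (3−5 weeks) inoculated sc with 1 × 10^7 HCT-116 cells; at tumour volume about 75 mm3 randomized (n = 8 per group) and dosed ip daily at 2.5 or 5 mg/kg for 21 consecutive days. Body weights monitored; liver, kidney, lung and heart inspected for size and morphology at sacrifice.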

| SMILES | inhibition [1] | inhibition (HCT-116 [2]) | inhibition (HCT-116 [3]) | inhibition at […] (HCT-116 [4]) [%] | Activity (HCT-116 [5]) | Activity (Mus musculus) |
| --- | --- | --- | --- | --- | --- | --- |
| COc1cc(/C=C/C(=O)N2CCC=CC2=O)cc(OC)c1OC [PIPLARTINE] | Active | Active | Active | – | – | – |
| Cc1nc(C)c(/C=C/C(=O)N2CCC=C(Cl)C2=O)nc1C | – | – | – | 36.1 | inactive | Non-Toxic |

From ChEMBL document CHEMBL4033788, “Novel Ligustrazine-Based Analogs of Piperlongumine Potently Suppress Proliferation and Metastasis of Colorectal Cancer Cells in Vitro and in Vivo” (J Med Chem, 2018)
